Compounds with a hit are over-represented: about 1.4% of the library has one in this group of screens.
HTR5A inv ctr – counter-screen for OPRM1-OPRD1 inverse agonists: human HTR5A inverse agonism; P47898; HTR5A cell line, luminescence; inhibition, % at 9.3 µM; hit rate 0.083% among 340,000; in the data active = inhibition mostly above about 23%, no sharp cut-off; inactive = mostly below about 18%;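 note: 0% = cells with DMSO and 100% = no-cell wells with DMSO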
OPRM1-OPRD1 inv – inverse agonist of human OPRM1-OPRD1 heterodimerization | P35372+P41143 | cell-based MOR-DOR heterodimer luminescence, inverse agonism | inhibition, % at 9.3 µM | hit rate 0.21% among 340,000 | AID 504357; in the data active = inhibition above about 22%, passing the limit was not always enough;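 note: 0% = cells with DMSO and 100% = wells without cells with DMSO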
Target sequence (P35372 whole entry, looked up): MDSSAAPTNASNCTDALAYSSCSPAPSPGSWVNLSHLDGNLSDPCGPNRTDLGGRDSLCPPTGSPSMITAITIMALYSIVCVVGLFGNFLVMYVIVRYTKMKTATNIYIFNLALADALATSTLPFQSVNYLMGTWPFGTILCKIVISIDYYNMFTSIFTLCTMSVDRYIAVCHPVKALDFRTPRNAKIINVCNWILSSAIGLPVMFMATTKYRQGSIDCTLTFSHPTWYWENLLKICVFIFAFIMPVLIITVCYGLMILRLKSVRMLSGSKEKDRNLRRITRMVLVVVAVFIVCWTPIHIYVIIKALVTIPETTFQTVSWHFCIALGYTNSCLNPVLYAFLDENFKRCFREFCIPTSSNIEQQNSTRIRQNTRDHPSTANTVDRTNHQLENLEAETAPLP
Target sequence (P41143 whole entry, looked up): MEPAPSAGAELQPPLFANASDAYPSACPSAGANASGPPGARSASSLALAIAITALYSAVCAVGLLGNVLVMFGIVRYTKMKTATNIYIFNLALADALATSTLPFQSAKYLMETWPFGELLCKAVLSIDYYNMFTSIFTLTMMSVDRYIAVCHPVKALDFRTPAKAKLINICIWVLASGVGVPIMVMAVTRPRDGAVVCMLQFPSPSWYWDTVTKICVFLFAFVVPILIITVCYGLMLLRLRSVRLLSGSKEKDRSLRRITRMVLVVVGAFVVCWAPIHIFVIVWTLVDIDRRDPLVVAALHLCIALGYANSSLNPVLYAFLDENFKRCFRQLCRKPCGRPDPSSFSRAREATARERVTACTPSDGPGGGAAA
DAGLB inhibitor – blocks human DAGLB lipase activity. HEK293T DAGLB membrane lysate, EnzChek fluorogenic substrate. inhibition, % at 5.17 µM. hit rate 0.059% among 340,000; in the data active = inhibition above about 34%;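 note: 0% = enzyme with vehicle and 100% = wells lacking enzyme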
Arrestin-AP2 inh – inhibitors of human beta-arrestin and AP2 interaction; hit rate 0.31% among 340,000; FITC-arrestin peptide / GST-AP2 beads, flow cytometry; AP2 beta2 appendage carries R879A mutation; AID 504490; inhibition, % at 10 µM;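 active = inhibition above a set limit, near 3 SD of compounds lacking own fluorescence, cut at about 54% in these data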;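 note: plate controls were DMSO wells for no effect and 5 µM unlabelled arrestin peptide for full effect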
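System: GST-tagged AP2 beta2-adaptin appendage (R879A) on 4 µm glutathione beads / Reagent: FITC-arrestin peptide, 50 nM / Detection: HyperCyt-sampled flow cytometry, FL1 channel, ex 488/em 535 nm / Timing: 12 min plus 1 h, RT / Buffer or medium: PBS plus Tween 20 (0.05%) and BSA (0.1%)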
HTR5A ag – HTR5A agonism, opioid heterodimer counter-screen; AID 504692; P47898; hit rate 0.61% among 340,000; HTR5A agonist assay, luminescence, cell-based; activation, % at 9.3 µM; in the data active = activation mostly above about 9.5%, no sharp cut-off; inactive = mostly below about 7.6%;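 note: 0% = cells with vehicle only and 100% = reference agonist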
OPRM1-OPRD1 ag – OPRM1-OPRD1 heterodimerization agonism | hit rate 0.3% among 340,000 | P35372+P41143 | cells, luminescence | AID 504326 | activation, % at 9.3 µM; in the data active = activation above about 18%;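 note: 0% = vehicle-treated cells and 100% = reference agonist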
OPRM1-D1 inv cf – OPRM1-OPRD1 heterodimer inverse agonism, confirmation; hit rate 20% among 580; cells expressing OPRM1/OPRD1 heterodimer, luminescence; shares compounds with OPRM1-OPRD1 inv; inhibition, % at 9.3 µM; in the data active = inhibition above about 32%;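 note: 0% = cells with DMSO and 100% = wells lacking cells with DMSO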
HTR5A inv count – inverse agonist of human HTR5A in OPRM1-OPRD1 counter-screen; shares compounds with OPRM1-OPRD1 inv; HTR5A-expressing cells, luminescence, inverse agonism; inhibition, % at 9.3 µM; 580 tested, under 10 active; AID 504914; call rule not given here;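 note: 0% = cells with DMSO and 100% = no-cell wells with DMSO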
* hit, by the source's call; . = no result shown.

SMILES | HTR5A inv ctr | OPRM1-OPRD1 inv | DAGLB inhibitor | Arrestin-AP2 inh | HTR5A ag | OPRM1-OPRD1 ag | OPRM1-D1 inv cf | HTR5A inv count
O=C(COC(=O)c1ccc(S(=O)(=O)N2CCOCC2)cc1)NCc1ccco1 | . | . | -1.5 | . | . | . | . | .
O=C1Nc2ccccc2C1=Nc1ccc(-c2nnc3n2CCCCC3)cc1 | 6.3 | 35.4* | -3.0 | 8.4 | -1.5 | -6.8 | 39.5* | 3.5
Cc1ccc(S(=O)(=O)N(CC(=O)N=Nc2c(O)[nH]c3ccccc23)c2ccc(C)c(C)c2)cc1 | 3.3 | 9.0 | 3.7 | -3.0 | 0.4 | -2.0 | . | .
CC1COC(=O)C(NNc2ccc(Cl)c(Cl)c2)=N1 (stereo unspecified) | -28.7 | 30.4* | 4.4 | -1.2 | 10.3 | -5.7 | 12.6 | 1.7
O=S(=O)(CCN1CCOCC1)c1ccccc1 | 13.3 | 22.4 | -2.1 | 20.6 | -3.5 | -5.0 | . | .
COc1ccc(-c2nnc(SCC(=O)N(C)C3CCS(=O)(=O)C3)n2CC(C)C)cc1 (stereo unspecified) | . | . | 0.6 | . | . | . | . | .
CNS(=O)(=O)c1cccc(C(=O)OCC(=O)c2c(N)n(Cc3ccccc3)c(=O)n(C)c2=O)c1 | 2.9 | 15.2 | 2.3 | 5.4 | -1.2 | -3.9 | . | .
Cc1cccc(C)c1-c1ccc(CN2C(CC(C)C)C(=O)N(Cc3cn(CCO)nn3)CCS2(=O)=O)cc1 (stereo unspecified) | -7.7 | 7.0 | -3.8 | -16.5 | 2.0 | -1.5 | . | .
CSc1ccc(C2Nc3cccc4cccc(c34)N2)cc1 | 1.4 | -11.9 | 3.2 | 11.2 | -0.4 | 2.5 | . | .
Clc1cccc(CN2CCN(c3ncccn3)CC2)c1Cl | 13.2 | -10.9 | -9.3 | 2.5 | -0.1 | 2.0 | . | .
COc1cccc(/C=C/C(=O)OCC(=O)c2ccc(S(=O)(=O)N3CCCCC3)cc2)c1OC | 13.4 | 31.3* | -9.9 | 5.7 | -5.3 | -5.7 | -32.3 | 17.0
O=S(=O)(Nc1cccc2ncccc12)c1cccs1 | 20.9 | 47.5* | -2.4 | 19.9 | -9.7 | -9.6 | -195.8 | -13.3
Cc1ccc(S(=O)(=O)N=Nc2c(O)[nH]c3ccccc23)cc1 | 11.6 | 50.2* | 0.4 | -0.4 | -3.5 | -8.0 | 0.7 | 17.1
O=C(NCCN1CCCC(O)C1)c1cc(COc2cccc(C(F)(F)F)c2)on1 (stereo unspecified) | . | . | 2.4 | . | . | . | . | .
O=C1NC[C@@H](c2ccccc2)OC(=O)[C@@H](Cc2ccc(F)cc2)CC/C=C/C[C@@H]1CC(=O)N(CCO)Cc1ccccc1 | 10.0 | 33.5* | -1.6 | . | -6.4 | -5.8 | 8.6 | 25.7
Cc1cc(C)c(C)c(OCCNCc2ccccc2)c1 | 3.6 | -6.0 | -4.4 | -3.0 | -0.9 | 1.2 | . | .
C[C@@H]1CN([C@H](C)CO)C(=O)c2cc(Br)cnc2O[C@H]1CN(C)C | . | . | 1.5 | . | . | . | . | .
O=C(NNc1cc(Br)c(O)c(Br)c1)c1ccccc1 | 12.2 | 79.5* | 1.6 | 12.1 | -9.1 | -15.9 | 75.0* | 21.7
COc1ccc(NC(=O)c2nc(S(=O)(=O)Cc3cccc(C)c3)ncc2Cl)c(OC)c1 | 2.8 | 35.0* | 5.1 | -14.6 | 3.3 | -6.8 | -338.4 | -20.3
CCCCNC(=S)NNC(=O)c1cc(-c2ccncc2)nc2ccccc12 | 22.8 | 33.5* | 9.2 | -20.2 | -5.3 | -6.5 | -290.2 | -8.6
COC(=O)c1c(N2C(=O)Nc3ccccc3N2O)sc(C)c1C | 2.5 | 5.5 | -0.3 | 21.8 | 2.1 | -0.9 | . | .
CCCN(CCC)c1nc(-c2ccccn2)nc2ccccc12 | 3.0 | 39.2* | -3.6 | 21.5 | -0.8 | -8.7 | -159.4 | -18.6
O=C(Cc1ccc(F)cc1)OCC(=O)c1cc2ccccc2o1 | 10.3 | 47.5* | -8.7 | 19.8 | -5.7 | -8.3 | -115.8 | -12.2
O=C(O)c1ccc(CNC(=O)C2CCN(S(=O)(=O)c3cccs3)CC2)cc1 | . | . | 0.7 | . | . | . | . | .
COc1ccccc1NC(=S)N(Cc1cccs1)C1CCCC1 | 0.4 | -2.4 | -4.3 | 30.8 | -0.2 | 0.5 | . | .
CCOc1ccccc1NC(=O)c1ccc2c(c1)C(=O)N(CC1CCCO1)C2=O (stereo unspecified) | -14.8 | 7.4 | -6.4 | 33.3 | -2.5 | -1.4 | . | .

Screening results (PubChem)
